{
  "source": "ChEMBL document CHEMBL3872205",
  "about": "“Design, synthesis and evaluation of novel potent angiotensin II receptor 1 antagonists” (Eur J Med Chem, 2016)",
  "key": {"Rattus norvegicus [1]": {"system": "Rattus norvegicus", "experiment": "Toxicity in rat model assessed as effect on heart rate at 10 to 15 mg/kg, po up to 24 hrs", "type": "organism-based", "conditions": "in vivo"}, "Rattus norvegicus [2]": {"system": "Rattus norvegicus", "experiment": "Antihypertensive activity in spontaneous hypertensive rat model assessed as reduction in mean blood pressure at 10 mg/kg, po after 4 hrs", "type": "functional", "procedure,_shortened": "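Male SHRs (250 ± 20 g) were randomized, 6 per group. Compound was suspended in 0.5% sodium carboxymethyl cellulose and given orally; vehicle-only negative control. Mean blood pressure was calculated as (SBP − DBP)/3 + DBP from systolic and diastolic readings over the time course. Data are mean ± SD, with p < 0.05 taken as significant.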"}, "[3]": {"experiment": "AUC (0 to 72 hrs) in Wistar rat plasma at 15 mg/kg, po by HPLC analysis", "type": "ADME, organism-based", "design": "dose 15 mg/kg, time < 72 hr, route oral", "procedure,_shortened": "(§1)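 Male Wistar rats (180 ± 20 g, n = 6 per group) got one oral dose. Heparinized blood was taken by retro-orbital puncture before dosing and at 0.5–72 h. Plasma was spun at 4000 × g, 4 °C, 10 min, spiked with internal standard and protein-precipitated with acetonitrile. Analysis was reverse-phase C18 HPLC (0.02 mol/L KH2PO4 55%/acetonitrile 45%, 1.0 mL/min). Calibration used 0.1–10 µg/mL, peak-height ratio, weighting concentration^-2.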"}, "[4]": {"experiment": "AUC (0 to infinity) in Wistar rat plasma at 30 mg/kg, po by HPLC analysis", "type": "ADME, organism-based", "design": "dose 30 mg/kg, route oral, time infinity", "procedure,_shortened": "as §1"}, "[5]": {"experiment": "MRT (0 to 72 hrs) in Wistar rat plasma at 10 mg/kg, po by HPLC analysis", "type": "ADME, organism-based", "procedure,_shortened": "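Male Wistar rats (180 ± 20 g), 6 per dose group, each given a single oral dose. Blood was drawn by retro-orbital puncture into heparin at predose and at 0.5, 1, 2, 4, 6, 8, 12, 24, 48 and 72 h, then spun at 4000 × g and 4 °C. Plasma with internal standard was acetonitrile-precipitated, filtered and run on reverse-phase C18 HPLC (0.02 mol/L KH2PO4 55% / acetonitrile 45%, 1.0 mL/min). Calibration standards were 0.1–10 µg/mL, fitted by peak-height ratio with 1/conc² weighting.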"}, "[6]": {"experiment": "Half life in Wistar rat plasma at 15 mg/kg, po by HPLC analysis", "type": "ADME, organism-based"}, "[7]": {"experiment": "MRT (0 to infinity) in Wistar rat Heart at 15 mg/kg, po by HPLC analysis", "type": "ADME, organism-based", "procedure,_shortened": "(§2)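 Male Wistar rats (180 ± 20 g) received a single oral dose of 10, 15 or 30 mg/kg. Tissues were collected at 0, 0.5, 1, 2, 4, 6, 8, 12, 24, 48 and 72 h (n = 6 per point). Samples of 0.25 g were rinsed, then homogenized in saline (0.25 g/1 mL) and centrifuged at 10,000 × g. Supernatant was methanol-extracted, dried under nitrogen at 50 °C and reconstituted in methanol. Analysis was by C18 HPLC (acetonitrile 60% / water 40%, 1.0 mL/min).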"}, "[8]": {"experiment": "MRT (0 to infinity) in Wistar rat Heart at 30 mg/kg, po by HPLC analysis", "type": "ADME, organism-based", "procedure,_shortened": "as §2"}, "[9]": {"experiment": "Tmax in Wistar rat Heart at 15 mg/kg, po by HPLC analysis", "type": "ADME, organism-based", "procedure,_shortened": "as §2"}, "[10]": {"experiment": "Tmax in Wistar rat Heart at 30 mg/kg, po by HPLC analysis", "type": "ADME, organism-based", "procedure,_shortened": "as §2"}, "[11]": {"experiment": "Cmax in Wistar rat heart at 30 mg/kg, po by HPLC analysis", "type": "ADME, organism-based", "design": "dose 30 mg/kg, route oral", "procedure,_shortened": "(§3)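 Tissue distribution in male Wistar rats given oral 10, 15 or 30 mg/kg; heart, liver, spleen, lung, kidney and brain collected predose and 0.5–72 h post-dose (n = 6 per time). Tissue rinsed in saline, homogenised 0.25 g/1 mL saline, methanol extraction, dried under nitrogen, reconstituted in methanol. Analysis by reverse-phase C18 HPLC, acetonitrile/water 60:40, 1.0 mL/min, ambient temperature.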"}, "[12]": {"experiment": "MRT (0 to infinity) in Wistar rat liver at 15 mg/kg, po by HPLC analysis", "type": "ADME, organism-based", "procedure,_shortened": "as §2"}, "[13]": {"experiment": "Half life in Wistar rat liver at 10 mg/kg, po by HPLC analysis", "type": "ADME, organism-based", "procedure,_shortened": "as §3"}, "[14]": {"experiment": "Tmax in Wistar rat liver at 15 mg/kg, po by HPLC analysis", "type": "ADME, organism-based", "procedure,_shortened": "as §2"}, "[15]": {"experiment": "Tmax in Wistar rat liver at 30 mg/kg, po by HPLC analysis", "type": "ADME, organism-based", "procedure,_shortened": "as §2"}, "[16]": {"experiment": "Cmax in Wistar rat liver at 10 mg/kg, po by HPLC analysis", "type": "ADME, organism-based", "design": "dose 10 mg/kg, route oral", "procedure,_shortened": "as §3"}, "[17]": {"experiment": "AUC (0 to 72 hrs) in Wistar rat spleen at 15 mg/kg, po by HPLC analysis", "type": "ADME, organism-based", "design": "dose 15 mg/kg, time < 72 hr, route oral", "procedure,_shortened": "(§4)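 Wistar rats (180 ± 20 g) were dosed orally at 10, 15 or 30 mg/kg. Heart, liver, spleen, lung, kidney and brain were collected at 0–72 h (n = 6 per point). Tissue was rinsed, blotted and homogenized in saline (0.25 g/1 mL), then spun at 10,000 × g. Supernatant was methanol-extracted, dried under nitrogen at 50 °C, reconstituted in methanol and run on C18 HPLC (acetonitrile 60%/water 40%, 1.0 mL/min).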"}, "[18]": {"experiment": "MRT (0 to 72 hrs) in Wistar rat spleen at 15 mg/kg, po by HPLC analysis", "type": "ADME, organism-based", "procedure,_shortened": "as §2"}, "[19]": {"experiment": "Cmax in Wistar rat spleen at 30 mg/kg, po by HPLC analysis", "type": "ADME, organism-based", "design": "dose 30 mg/kg, route oral", "procedure,_shortened": "as §3"}, "[20]": {"experiment": "AUC (0 to 72 hrs) in Wistar rat lung at 30 mg/kg, po by HPLC analysis", "type": "ADME, organism-based", "design": "time < 72 hr, dose 30 mg/kg, route oral", "procedure,_shortened": "as §4"}, "[21]": {"experiment": "MRT (0 to infinity) in Wistar rat lung at 10 mg/kg, po by HPLC analysis", "type": "ADME, organism-based", "procedure,_shortened": "as §2"}, "[22]": {"experiment": "Half life in Wistar rat lung at 10 mg/kg, po by HPLC analysis", "type": "ADME, organism-based", "procedure,_shortened": "as §3"}, "[23]": {"experiment": "Half life in Wistar rat lung at 30 mg/kg, po by HPLC analysis", "type": "ADME, organism-based", "procedure,_shortened": "as §3"}, "[24]": {"experiment": "Tmax in Wistar rat lung at 15 mg/kg, po by HPLC analysis", "type": "ADME, organism-based", "procedure,_shortened": "as §2"}, "[25]": {"experiment": "Cmax in Wistar rat lung at 15 mg/kg, po by HPLC analysis", "type": "ADME, organism-based", "design": "dose 15 mg/kg, route oral", "procedure,_shortened": "as §3"}, "[26]": {"experiment": "MRT (0 to 72 hrs) in Wistar rat kidney at 15 mg/kg, po by HPLC analysis", "type": "ADME, organism-based", "procedure,_shortened": "as §3"}, "[27]": {"experiment": "MRT (0 to infinity) in Wistar rat kidney at 30 mg/kg, po by HPLC analysis", "type": "ADME, organism-based", "procedure,_shortened": "as §2"}, "[28]": {"experiment": "Cmax in Wistar rat kidney at 30 mg/kg, po by HPLC analysis", "type": "ADME, organism-based", "design": "dose 30 mg/kg, route oral", "procedure,_shortened": "as §3"}, "[29]": {"experiment": "AUC (0 to 72 hrs) in Wistar rat brain at 10 mg/kg, po by HPLC analysis", "type": "ADME, organism-based", "design": "time < 72 hr, dose 10 mg/kg, route oral", "procedure,_shortened": "as §4"}, "[30]": {"experiment": "MRT (0 to 72 hrs) in Wistar rat brain at 10 mg/kg, po by HPLC analysis", "type": "ADME, organism-based", "procedure,_shortened": "as §3"}, "[31]": {"experiment": "MRT (0 to 72 hrs) in Wistar rat brain at 15 mg/kg, po by HPLC analysis", "type": "ADME, organism-based", "procedure,_shortened": "as §3"}, "[32]": {"experiment": "MRT (0 to infinity) in Wistar rat brain at 30 mg/kg, po by HPLC analysis", "type": "ADME, organism-based", "procedure,_shortened": "as §2"}, "[33]": {"experiment": "Half life in Wistar rat brain at 15 mg/kg, po by HPLC analysis", "type": "ADME, organism-based", "procedure,_shortened": "as §3"}, "[34]": {"experiment": "Cmax in Wistar rat brain at 15 mg/kg, po by HPLC analysis", "type": "ADME, organism-based", "design": "dose 15 mg/kg, route oral", "procedure,_shortened": "as §4"}, "[35]": {"experiment": "Cmax in Wistar rat brain at 30 mg/kg, po by HPLC analysis", "type": "ADME, organism-based", "design": "dose 30 mg/kg, route oral", "procedure,_shortened": "as §4"}},
  "data": [
    {"smiles": "CCCCC1=NC2(CCCC2)C(=O)N1Cc1ccc2c(ccn2-c2ccccc2-c2nnn[nH]2)c1", "values": [
      {"measurement": "Activity", "setting": "Rattus norvegicus [1]", "result": "Non-Toxic"},
      {"measurement": "Activity", "setting": "Rattus norvegicus [2]", "result": 28.39, "unit": "mmHg"},
      {"measurement": "AUC(0-t) at 72 h", "setting": "[3]", "result": 26500, "unit": "ng·h/mL"},
      {"measurement": "AUC(0-inf)", "setting": "[4]", "result": 88800, "unit": "ng·h/mL"},
      {"measurement": "MRT last", "setting": "[5]", "result": 7.87, "unit": "h"},
      {"measurement": "half-life", "setting": "[6]", "result": 9.03, "unit": "h"},
      {"measurement": "MRT inf", "setting": "[7]", "result": 23.9, "unit": "h"},
      {"measurement": "MRT inf", "setting": "[8]", "result": 28.1, "unit": "h"},
      {"measurement": "Tmax", "setting": "[9]", "result": 4.67, "unit": "h"},
      {"measurement": "Tmax", "setting": "[10]", "result": 4.8, "unit": "h"},
      {"measurement": "Cmax", "setting": "[11]", "result": 401, "unit": "ng/mL"},
      {"measurement": "MRT inf", "setting": "[12]", "result": 4.77, "unit": "h"},
      {"measurement": "half-life", "setting": "[13]", "result": 2.33, "unit": "h"},
      {"measurement": "Tmax", "setting": "[14]", "result": 2, "unit": "h"},
      {"measurement": "Tmax", "setting": "[15]", "result": 4, "unit": "h"},
      {"measurement": "Cmax", "setting": "[16]", "result": 721, "unit": "ng/mL"},
      {"measurement": "AUC(0-t) at 72 h", "setting": "[17]", "result": 11900, "unit": "ng·h/mL"},
      {"measurement": "MRT last", "setting": "[18]", "result": 9.71, "unit": "h"},
      {"measurement": "Cmax", "setting": "[19]", "result": 1880, "unit": "ng/mL"},
      {"measurement": "AUC(0-t) at 72 h", "setting": "[20]", "result": 2360, "unit": "ng·h/mL"},
      {"measurement": "MRT inf", "setting": "[21]", "result": 10.6, "unit": "h"},
      {"measurement": "half-life", "setting": "[22]", "result": 3.04, "unit": "h"},
      {"measurement": "half-life", "setting": "[23]", "result": 2.35, "unit": "h"},
      {"measurement": "Tmax", "setting": "[24]", "result": 1, "unit": "h"},
      {"measurement": "Cmax", "setting": "[25]", "result": 369, "unit": "ng/mL"},
      {"measurement": "MRT last", "setting": "[26]", "result": 19.4, "unit": "h"},
      {"measurement": "MRT inf", "setting": "[27]", "result": 24.1, "unit": "h"},
      {"measurement": "Cmax", "setting": "[28]", "result": 396, "unit": "ng/mL"},
      {"measurement": "AUC(0-t) at 72 h", "setting": "[29]", "result": 346, "unit": "ng·h/mL"},
      {"measurement": "MRT last", "setting": "[30]", "result": 8.1, "unit": "h"},
      {"measurement": "MRT last", "setting": "[31]", "result": 11.6, "unit": "h"},
      {"measurement": "MRT inf", "setting": "[32]", "result": 9.02, "unit": "h"},
      {"measurement": "half-life", "setting": "[33]", "result": 2.59, "unit": "h"},
      {"measurement": "Cmax", "setting": "[34]", "result": 93.3, "unit": "ng/mL"},
      {"measurement": "Cmax", "setting": "[35]", "result": 196, "unit": "ng/mL"}
    ]}
  ]
}
